Activity calls are given as the source filed them. The calls are words filed in the database; no cut-off is given here.
Tested on: Mus musculus
Test: Tested for plasma level after 90 min of 10 mg/kg dose administered in mice; Not detected.
Format: ADME, organism-based
Set-up: dose 10 mg/kg
Details: in vivo, 1.5 h
Procedure, shortened: (§1)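 Plasma compound concentration (ng/mL) measured 90 min after oral dosing in LPS-stimulated mice at 10 or 30 mg/kg.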

Row | Compound | Activity
1 | CC(C)(C)c1cc(NC(=O)Nc2ccc(OCCN3CCOCC3)c3ccccc23)n(-c2ccc(N)cc2)n1 | Not Active

Target: T1, Tumor necrosis factor (Homo sapiens, UniProt P01375)
Test: Tested for inhibition of Tumor necrosis factor, alpha in THP cells
Format: functional, cell-based
Details: not given
Procedure, shortened: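 THP-1 cells preincubated with or without compound 30 min at 37 °C, 5% CO2, then stimulated with LPS (1 μg/mL final) for a further 18–24 h. Human TNF-α in supernatant measured by ELISA.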

T1 sequence (P01375 whole entry): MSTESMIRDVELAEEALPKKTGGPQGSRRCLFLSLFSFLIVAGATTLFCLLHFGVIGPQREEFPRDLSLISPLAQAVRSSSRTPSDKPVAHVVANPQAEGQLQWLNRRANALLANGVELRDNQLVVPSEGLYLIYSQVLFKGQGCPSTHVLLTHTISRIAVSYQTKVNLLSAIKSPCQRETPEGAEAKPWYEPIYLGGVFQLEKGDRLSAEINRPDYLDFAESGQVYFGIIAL

Row | Compound | EC50 [nM]
2 | Cc1ccc(-n2nc(C(C)(C)C)cc2NC(=O)Nc2ccc(OCCN3CCOCC3)c3ccccc23)cn1 | 19
3 | CC(C)(C)c1cc(NC(=O)Nc2ccc(OCCN3CCOCC3)c3ccccc23)n(-c2ccccc2)n1 | 9
4 | Cc1ccc(-n2nc(C(C)(C)C)cc2NC(=O)Nc2ccc(OCCc3ccncc3)c3ccccc23)cc1 | 20
5 | CC(C)(C)c1cc(NC(=O)Nc2ccc(OCCN3CCOCC3)c3ccccc23)n(-c2cccc(N)c2)n1 | 11
6 | Cc1ccc(-n2nc(C(C)(C)C)cc2NC(=O)Nc2ccc(OCCN3CCOCC3)c3ccccc23)cc1 [DORAMAPIMOD] | 18
7 | Cc1ccc(-n2nc(C(C)(C)C)cc2NC(=O)Nc2ccc(OCCn3ccnc3)c3ccccc23)cc1 | 36
8 | COc1ccc(-n2nc(C(C)(C)C)cc2NC(=O)Nc2ccc(OCCN3CCOCC3)c3ccccc23)cn1 | 42
9 | CC(C)(C)c1cc(NC(=O)Nc2ccc(OCCN3CCOCC3)c3ccccc23)n(-c2ccc(N)cc2)n1 | 9
10 | Cc1ccc(-n2nc(C(C)(C)C)cc2NC(=O)Nc2ccc(OCCN3C[C@H](C)O[C@@H](C)C3)c3ccccc23)cc1 | 16
11 | Cc1ccc(-n2nc(C(C)(C)C)cc2NC(=O)Nc2ccc(OCCN3CC[S+]([O-])CC3)c3ccccc23)cc1 | 50

Target: Tumor necrosis factor (Mus musculus) (UniProt P06804)
Test: Tested for inhibition of Tumor necrosis factor, alpha in LPS-stimulated mice at a dose of 30 mg/kg
Details: not given

Tumor necrosis factor (Mus musculus), sequence (P06804 whole entry, looked up): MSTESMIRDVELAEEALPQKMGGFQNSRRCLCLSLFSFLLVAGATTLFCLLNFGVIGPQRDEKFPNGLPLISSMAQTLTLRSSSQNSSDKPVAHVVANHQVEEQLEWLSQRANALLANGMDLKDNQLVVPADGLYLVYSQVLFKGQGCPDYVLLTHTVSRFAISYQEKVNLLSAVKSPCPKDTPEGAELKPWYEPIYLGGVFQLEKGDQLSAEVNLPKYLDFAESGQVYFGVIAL

Row | Compound | inhibition [%]
12 | Cc1ccc(-n2nc(C(C)(C)C)cc2NC(=O)Nc2ccc(OCCN3CCOCC3)c3ccccc23)cn1 | 87
13 | CC(C)(C)c1cc(NC(=O)Nc2ccc(OCCN3CCOCC3)c3ccccc23)n(-c2ccccc2)n1 | 81
14 | Cc1ccc(-n2nc(C(C)(C)C)cc2NC(=O)Nc2ccc(OCCc3ccncc3)c3ccccc23)cc1 | 88
15 | Cc1ccc(-n2nc(C(C)(C)C)cc2NC(=O)Nc2ccc(OCCN3CCOCC3)c3ccccc23)cc1 [DORAMAPIMOD] | 84
16 | Cc1ccc(-n2nc(C(C)(C)C)cc2NC(=O)Nc2ccc(OCCn3ccnc3)c3ccccc23)cc1 | 81
17 | COc1ccc(-n2nc(C(C)(C)C)cc2NC(=O)Nc2ccc(OCCN3CCOCC3)c3ccccc23)cn1 | 40
18 | Cc1ccc(-n2nc(C(C)(C)C)cc2NC(=O)Nc2ccc(OCCN3C[C@H](C)O[C@@H](C)C3)c3ccccc23)cc1 | 50
19 | Cc1ccc(-n2nc(C(C)(C)C)cc2NC(=O)Nc2ccc(OCCN3CC[S+]([O-])CC3)c3ccccc23)cc1 | 84

Tested on: not listed separately
Test: Tested for plasma level after 90 min of 10 mg/kg dose administered in mice
Format: ADME, organism-based
Set-up: dose 10 mg/kg
Details: mouse, read-out: Activity
Procedure, shortened: as §1

Row | Compound | concentration at 1.5 h [ng/mL]
20 | Cc1ccc(-n2nc(C(C)(C)C)cc2NC(=O)Nc2ccc(OCCN3CCOCC3)c3ccccc23)cn1 | 13000
21 | CC(C)(C)c1cc(NC(=O)Nc2ccc(OCCN3CCOCC3)c3ccccc23)n(-c2ccccc2)n1 | 5400
22 | CC(C)(C)c1cc(NC(=O)Nc2ccc(OCCN3CCOCC3)c3ccccc23)n(-c2cccc(N)c2)n1 | 1400
23 | Cc1ccc(-n2nc(C(C)(C)C)cc2NC(=O)Nc2ccc(OCCN3CCOCC3)c3ccccc23)cc1 [DORAMAPIMOD] | 30000
24 | Cc1ccc(-n2nc(C(C)(C)C)cc2NC(=O)Nc2ccc(OCCN3C[C@H](C)O[C@@H](C)C3)c3ccccc23)cc1 | 4200

Target: Mitogen-activated protein kinase 14 (Mus musculus) (UniProt P47811)
Test: not given
Details: not given

Mitogen-activated protein kinase 14 (Mus musculus), sequence (P47811 whole entry): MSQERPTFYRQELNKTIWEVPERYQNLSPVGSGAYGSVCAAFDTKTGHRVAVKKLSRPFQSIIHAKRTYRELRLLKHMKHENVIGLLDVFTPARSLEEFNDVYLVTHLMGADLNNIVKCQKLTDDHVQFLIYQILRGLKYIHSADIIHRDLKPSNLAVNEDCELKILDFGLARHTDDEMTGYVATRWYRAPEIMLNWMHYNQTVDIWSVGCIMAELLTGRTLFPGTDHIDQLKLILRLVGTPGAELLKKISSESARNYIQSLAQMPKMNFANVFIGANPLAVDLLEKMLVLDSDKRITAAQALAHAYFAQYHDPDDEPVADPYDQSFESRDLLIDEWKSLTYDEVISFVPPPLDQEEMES

Row | Compound | Tm [°C]
25 | Cc1ccc(-n2nc(C(C)(C)C)cc2NC(=O)Nc2ccc(OCCN3CCCCC3)c3ccccc23)cc1 | 55.4
26 | COc1ccc(CCOc2ccc(NC(=O)Nc3cc(C(C)(C)C)nn3-c3ccc(C)cc3)c3ccccc23)cc1OC | 57.3
27 | Cc1ccc(-n2nc(C(C)(C)C)cc2NC(=O)Nc2ccc(OCCc3ccncc3)c3ccccc23)cc1 | 62.4
28 | Cc1ccc(-n2nc(C(C)(C)C)cc2NC(=O)Nc2ccc(OCCn3ccnc3)c3ccccc23)cc1 | 62.4
29 | COc1ccc(-n2nc(C(C)(C)C)cc2NC(=O)Nc2ccc(OCCN3CCOCC3)c3ccccc23)cn1 | 59.1
30 | Cc1ccc(-n2nc(C(C)(C)C)cc2NC(=O)Nc2ccc(OCCN3C[C@H](C)O[C@@H](C)C3)c3ccccc23)cc1 | 62.1
31 | Cc1ccc(-n2nc(C(C)(C)C)cc2NC(=O)Nc2ccc(OCCN3CC[S+]([O-])CC3)c3ccccc23)cc1 | 60.2

Second part, the compound after the results:

Row | Tm [°C] | Compound
32 | 58.1 | CC1(c2cc(NC(=O)Nc3ccc(OCCN4CCOCC4)c4ccccc34)n(-c3ccccc3)n2)CCCCC1
33 | 61.3 | Cc1ccc(-n2nc(C(C)(C)C)cc2NC(=O)Nc2ccc(OCCN3CCOCC3)c3ccccc23)cn1
34 | 61 | CC(C)(C)c1cc(NC(=O)Nc2ccc(OCCN3CCOCC3)c3ccccc23)n(-c2ccccc2)n1
35 | 60.9 | CC(C)(C)c1cc(NC(=O)Nc2ccc(OCCN3CCOCC3)c3ccccc23)n(-c2cccc(N)c2)n1
36 | 63.5 | Cc1ccc(-n2nc(C(C)(C)C)cc2NC(=O)Nc2ccc(OCCN3CCOCC3)c3ccccc23)cc1 [DORAMAPIMOD]
37 | 61.4 | CC(C)(C)c1cc(NC(=O)Nc2ccc(OCCN3CCOCC3)c3ccccc23)n(-c2ccc(N)cc2)n1

Tested on: not listed separately
Test: Tested for plasma level after 90 min of 30 mg/kg dose administered in mice
Format: ADME, organism-based
Set-up: dose 30 mg/kg
Details: mouse, read-out: Activity
Procedure, shortened: as §1

Row | Compound | concentration at 1.5 h [ng/mL]
38 | Cc1ccc(-n2nc(C(C)(C)C)cc2NC(=O)Nc2ccc(OCCc3ccncc3)c3ccccc23)cc1 | 30000
39 | Cc1ccc(-n2nc(C(C)(C)C)cc2NC(=O)Nc2ccc(OCCn3ccnc3)c3ccccc23)cc1 | 7000
40 | COc1ccc(-n2nc(C(C)(C)C)cc2NC(=O)Nc2ccc(OCCN3CCOCC3)c3ccccc23)cn1 | 80000
41 | Cc1ccc(-n2nc(C(C)(C)C)cc2NC(=O)Nc2ccc(OCCN3C[C@H](C)O[C@@H](C)C3)c3ccccc23)cc1 | 25000
42 | Cc1ccc(-n2nc(C(C)(C)C)cc2NC(=O)Nc2ccc(OCCN3CC[S+]([O-])CC3)c3ccccc23)cc1 | 62800

Further lines, results first:

Row | concentration at 1.5 h [ng/mL] | Compound
43 | 54000 | Cc1ccc(-n2nc(C(C)(C)C)cc2NC(=O)Nc2ccc(OCCN3CCOCC3)c3ccccc23)cn1
44 | 38000 | CC(C)(C)c1cc(NC(=O)Nc2ccc(OCCN3CCOCC3)c3ccccc23)n(-c2ccccc2)n1
45 | 75000 | Cc1ccc(-n2nc(C(C)(C)C)cc2NC(=O)Nc2ccc(OCCN3CCOCC3)c3ccccc23)cc1 [DORAMAPIMOD]

Target: T1, Tumor necrosis factor
Test: Tested for inhibition of Tumor necrosis factor, alpha in human whole blood
Format: functional, tissue-based
Details: not given
Procedure, shortened: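 Freshly drawn heparinized human whole blood mixed with compound serially diluted in human type AB serum, held 30 min at 37 °C, then stimulated ex vivo with E. coli LPS 0111:B4 (50 ng/mL final). Incubation 5 h at 37 °C. Plasma TNF-α quantified by ELISA, DELFIA or electrochemiluminescence against an on-plate standard curve. Duplicate 11-point curves fitted to a 4-parameter logistic. EC50 is the geometric mean over at least three donors.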

Row | Compound | EC50 [nM]
46 | Cc1ccc(-n2nc(C(C)(C)C)cc2NC(=O)Nc2ccc(OCCN3CCOCC3)c3ccccc23)cn1 | 530
47 | CC(C)(C)c1cc(NC(=O)Nc2ccc(OCCN3CCOCC3)c3ccccc23)n(-c2ccccc2)n1 | 3400
48 | Cc1ccc(-n2nc(C(C)(C)C)cc2NC(=O)Nc2ccc(OCCc3ccncc3)c3ccccc23)cc1 | 820
49 | CC(C)(C)c1cc(NC(=O)Nc2ccc(OCCN3CCOCC3)c3ccccc23)n(-c2cccc(N)c2)n1 | 1600
50 | Cc1ccc(-n2nc(C(C)(C)C)cc2NC(=O)Nc2ccc(OCCN3CCOCC3)c3ccccc23)cc1 [DORAMAPIMOD] | 780
51 | Cc1ccc(-n2nc(C(C)(C)C)cc2NC(=O)Nc2ccc(OCCn3ccnc3)c3ccccc23)cc1 | 1100
52 | COc1ccc(-n2nc(C(C)(C)C)cc2NC(=O)Nc2ccc(OCCN3CCOCC3)c3ccccc23)cn1 | > 10000
53 | CC(C)(C)c1cc(NC(=O)Nc2ccc(OCCN3CCOCC3)c3ccccc23)n(-c2ccc(N)cc2)n1 | 440
54 | Cc1ccc(-n2nc(C(C)(C)C)cc2NC(=O)Nc2ccc(OCCN3C[C@H](C)O[C@@H](C)C3)c3ccccc23)cc1 | 770
55 | Cc1ccc(-n2nc(C(C)(C)C)cc2NC(=O)Nc2ccc(OCCN3CC[S+]([O-])CC3)c3ccccc23)cc1 | 1300

Target: Tumor necrosis factor (Mus musculus) (UniProt P06804)
Test: Tested for inhibition of Tumor necrosis factor, alpha in LPS-stimulated mice at a dose of 10 mg/kg; Not statistically significant.
Details: at 10 mg/kg

Row | Compound | inhibition
56 | CC(C)(C)c1cc(NC(=O)Nc2ccc(OCCN3CCOCC3)c3ccccc23)n(-c2cccc(N)c2)n1 | inactive
57 | CC(C)(C)c1cc(NC(=O)Nc2ccc(OCCN3CCOCC3)c3ccccc23)n(-c2ccc(N)cc2)n1 | inactive
58 | Cc1ccc(-n2nc(C(C)(C)C)cc2NC(=O)Nc2ccc(OCCN3C[C@H](C)O[C@@H](C)C3)c3ccccc23)cc1 | inactive

Target: Mitogen-activated protein kinase 14 (Mus musculus, UniProt P47811)
Test: Kd value and murine Mitogen-activated protein kinase p38 alpha complex was calculated
Details: not given

Mitogen-activated protein kinase 14, sequence (P47811 whole entry): as above

Row | Compound | Kd [nM]
59 | Cc1ccc(-n2nc(C(C)(C)C)cc2NC(=O)Nc2ccc(OCCN3CCCCC3)c3ccccc23)cc1 | 14
60 | COc1ccc(CCOc2ccc(NC(=O)Nc3cc(C(C)(C)C)nn3-c3ccc(C)cc3)c3ccccc23)cc1OC | 3.5
61 | Cc1ccc(-n2nc(C(C)(C)C)cc2NC(=O)Nc2ccc(OCCc3ccncc3)c3ccccc23)cc1 | 0.1
62 | Cc1ccc(-n2nc(C(C)(C)C)cc2NC(=O)Nc2ccc(OCCn3ccnc3)c3ccccc23)cc1 | 0.074
63 | COc1ccc(-n2nc(C(C)(C)C)cc2NC(=O)Nc2ccc(OCCN3CCOCC3)c3ccccc23)cn1 | 0.87
64 | Cc1ccc(-n2nc(C(C)(C)C)cc2NC(=O)Nc2ccc(OCCN3C[C@H](C)O[C@@H](C)C3)c3ccccc23)cc1 | 0.096
65 | Cc1ccc(-n2nc(C(C)(C)C)cc2NC(=O)Nc2ccc(OCCN3CC[S+]([O-])CC3)c3ccccc23)cc1 | 0.4

The next lines start with the values.

Row | Kd [nM] | Compound
66 | 1.9 | CC1(c2cc(NC(=O)Nc3ccc(OCCN4CCOCC4)c4ccccc34)n(-c3ccccc3)n2)CCCCC1
67 | 0.18 | Cc1ccc(-n2nc(C(C)(C)C)cc2NC(=O)Nc2ccc(OCCN3CCOCC3)c3ccccc23)cn1
68 | 0.23 | CC(C)(C)c1cc(NC(=O)Nc2ccc(OCCN3CCOCC3)c3ccccc23)n(-c2ccccc2)n1
69 | 0.23 | CC(C)(C)c1cc(NC(=O)Nc2ccc(OCCN3CCOCC3)c3ccccc23)n(-c2cccc(N)c2)n1
70 | 0.16 | CC(C)(C)c1cc(NC(=O)Nc2ccc(OCCN3CCOCC3)c3ccccc23)n(-c2ccc(N)cc2)n1

Tested on: not listed separately
Test: Partition coefficient (logP)
Format: physicochemical
Details: octanol/water

Row | Compound | logP
71 | Cc1ccc(-n2nc(C(C)(C)C)cc2NC(=O)Nc2ccc(OCCN3CCOCC3)c3ccccc23)cn1 | 3.6
72 | Cc1ccc(-n2nc(C(C)(C)C)cc2NC(=O)Nc2ccc(OCCN3CCOCC3)c3ccccc23)cc1 [DORAMAPIMOD] | 4.6

Target: Tumor necrosis factor (Mus musculus) (UniProt P06804)
Test: Tested for inhibition of Tumor necrosis factor, alpha in LPS-stimulated mice at a dose of 10 mg/kg
Details: at 10 mg/kg

Row | Compound | inhibition [%]
73 | Cc1ccc(-n2nc(C(C)(C)C)cc2NC(=O)Nc2ccc(OCCN3CCOCC3)c3ccccc23)cn1 | 86
74 | CC(C)(C)c1cc(NC(=O)Nc2ccc(OCCN3CCOCC3)c3ccccc23)n(-c2ccccc2)n1 | 57
75 | Cc1ccc(-n2nc(C(C)(C)C)cc2NC(=O)Nc2ccc(OCCN3CCOCC3)c3ccccc23)cc1 [DORAMAPIMOD] | 63
